{"data": "Measurements of several laboratories", "target": "Serine/threonine-protein kinase Sgk3 (SGK3, Homo sapiens, UniProt Q96BR1)", "Sequence (Q96BR1 1-496, as in one of the studies)": "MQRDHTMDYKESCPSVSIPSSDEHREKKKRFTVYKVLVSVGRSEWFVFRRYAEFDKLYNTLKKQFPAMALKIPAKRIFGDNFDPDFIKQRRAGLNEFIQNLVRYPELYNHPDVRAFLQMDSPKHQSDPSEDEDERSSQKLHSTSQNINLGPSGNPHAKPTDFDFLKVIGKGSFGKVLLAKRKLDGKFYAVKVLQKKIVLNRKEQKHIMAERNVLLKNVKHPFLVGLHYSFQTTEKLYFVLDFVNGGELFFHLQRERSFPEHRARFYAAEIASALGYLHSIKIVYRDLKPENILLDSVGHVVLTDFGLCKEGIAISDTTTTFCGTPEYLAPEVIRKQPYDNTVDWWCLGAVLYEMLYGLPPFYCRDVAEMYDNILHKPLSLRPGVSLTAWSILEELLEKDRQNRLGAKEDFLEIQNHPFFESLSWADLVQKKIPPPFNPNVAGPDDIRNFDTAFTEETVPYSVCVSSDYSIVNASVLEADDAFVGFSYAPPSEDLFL", "note": "Lines come from different studies, so protocols differ."}
{"SMILES": "COc1cc(Cl)c(C(=O)N[C@@H](CN[C@H]2CC[C@@H](N)CC2)Cc2ccc(C#N)cc2)cc1-c1ccc(CN[C@H](C)c2ccc(C)cc2)o1", "test": "enzyme activity, inhibitor", "conditions": "1 µM", "endpoint": "remaining activity", "result": "83%"}
{"SMILES": "CC(C)(O)[C@H]1CC[C@H](Nc2ccc3ncc(-c4cccc(C(F)(F)F)c4)n3n2)CC1", "test": "enzyme activity, inhibitor", "conditions": "1 µM", "endpoint": "remaining activity", "result": "95.8%"}
{"SMILES": "CCCCNc1ncc2c(-c3ccc(F)cc3)nn(C[C@H]3CC[C@H](N)CC3)c2n1", "test": "target engagement in cells, inhibitor, chemoproteomics", "conditions": "20 mM", "endpoint": "inhibition", "result": "-2.1%"}
{"SMILES": "CNC(=O)c1cc(Oc2ccc(NC(=O)Nc3ccc(Cl)c(C(F)(F)F)c3)cc2)ccn1", "test": "enzyme activity, inhibitor", "conditions": "0.3 µM", "endpoint": "inhibition", "result": "14%"}
{"SMILES": "CN1CC(Oc2cnc(C#N)cc2-c2ccn3nc(NC(=O)C4CC4)cc3c2)C1", "test": "enzyme activity, inhibitor", "conditions": "1 µM", "endpoint": "inhibition", "result": "-3%"}
{"SMILES": "Cn1nc(C(=O)NCc2ccc(C(=O)O)cc2)cc1-c1ccc2[nH]ccc2c1", "test": "cell-free assay, competition with immobilised ligand", "conditions": "0.1 µM", "endpoint": "remaining binding", "result": "96%"}
{"SMILES": "CS(=O)(=O)CCNCc1ccc(-c2ccc3ncnc(Nc4ccc(OCc5cccc(F)c5)c(Cl)c4)c3c2)o1", "test": "cell-free assay", "conditions": "0.5 µM", "endpoint": "remaining signal", "result": "102%"}
{"SMILES": "COc1cccc2c(NCc3ccccc3)nc(-n3c(N)nc4ccccc43)nc12", "test": "target engagement in cells, inhibitor, chemoproteomics", "conditions": "20 mM", "endpoint": "inhibition", "result": "-7.6%"}
{"SMILES": "Cc1ccc(Nc2nccc(N(C)c3ccc4c(C)n(C)nc4c3)n2)cc1S(N)(=O)=O", "test": "enzyme activity, inhibitor", "conditions": "10 µM", "endpoint": "inhibition", "result": "13%"}
{"SMILES": "CCc1ccccc1C(=O)Nc1n[nH]c2c(C)c(F)c(C3C(C#N)=C(C)N(C)C(C)=C3C#N)cc12", "test": "cell-free assay, competition with immobilised ligand", "conditions": "1 µM", "endpoint": "remaining binding", "result": "91%"}
{"SMILES": "CCOc1cc(-c2nncn2C)ccc1Nc1ncc2cc(C)nc(NCC(C)(C)C)c2n1", "test": "enzyme activity, inhibitor, FRET", "conditions": "1 µM", "endpoint": "inhibition", "result": "< 15%"}
{"SMILES": "Cc1nc(C2CCN(C(=O)c3ccc(OC(F)(F)F)cc3N)CC2)c2ncc(N3CCN(C)CC3)cc2n1", "test": "cell-free assay, competition with immobilised ligand", "conditions": "1 µM", "endpoint": "remaining binding", "result": "93%"}
{"SMILES": "Cc1cc(NC(=O)c2cccc3cc(-c4cccc5[nH]nc(N)c45)ccc23)ccc1F", "test": "enzyme activity, inhibitor", "conditions": "0.1 µM", "endpoint": "activity vs control", "result": "106%"}
{"SMILES": "CCN(CC)CCNC(=O)c1c(C)[nH]c(/C=C2\\C(=O)Nc3ccc(F)cc32)c1C", "test": "cell-free assay", "conditions": "0.5 µM", "endpoint": "remaining signal", "result": "101%"}
{"SMILES": "Cc1cc(NC(=O)c2cccc(S(F)(F)(F)(F)F)c2)cc(-n2ccn3nc(-c4cccnc4)cc23)c1", "test": "cell-free assay, competition with immobilised ligand", "conditions": "1 µM", "endpoint": "remaining binding", "result": "72.1%"}
{"SMILES": "C[C@@H]1CCN(C(=O)CC#N)C[C@@H]1N(C)c1ncnc2[nH]ccc12", "test": "cell-free assay, inhibitor", "conditions": "0.5 µM", "endpoint": "remaining signal", "result": "98.1%"}
{"SMILES": "Cc1sc(C(=O)NC2COC2)cc1-n1cc(NC(=O)Nc2c(F)cccc2Cl)cn1", "test": "enzyme activity, inhibitor", "conditions": "10 µM", "endpoint": "remaining activity", "result": "90.1%"}
{"SMILES": "CNC(=O)c1ccc(Nc2ncc(C(F)(F)F)c(NCc3nccnc3N(C)S(C)(=O)=O)n2)cc1", "test": "cell-free assay, competition with immobilised ligand", "conditions": "0.1 µM", "endpoint": "remaining binding", "result": "85%"}
{"SMILES": "O=C1NC(=O)c2cc(Nc3ccc(F)cc3)c(Nc3ccc(F)cc3)cc21", "test": "cell-free assay", "conditions": "0.5 µM", "endpoint": "remaining signal", "result": "102%"}
{"SMILES": "CC(C)(C)c1nc2c(s1)c1nc(N)ncc1c1ccc(NS(=O)(=O)c3c(F)cccc3F)c(F)c12", "test": "enzyme activity, inhibitor, radiometric", "conditions": "1 µM", "endpoint": "remaining activity", "result": "89%"}
{"SMILES": "CNCc1ccccc1-c1csc([C@@H](C)Nc2nc(C)nc3cc(OC)c(OC)cc23)c1", "test": "cell-free assay, competition with immobilised ligand", "conditions": "1 µM", "endpoint": "remaining binding", "result": "78%"}
{"SMILES": "CNc1cccc2cc(C(=O)Nc3ccc(C(=O)O)cc3)c(=O)[nH]c12", "test": "enzyme activity, inhibitor", "conditions": "10 µM", "endpoint": "inhibition", "result": "-2.1%"}
{"SMILES": "CO[C@@H](C)c1c(Nc2ccc([C@H](N(C)C(=O)C3CCS(=O)(=O)CC3)C(F)(F)F)cc2)cnc2cc(Cl)nn12", "test": "cell-free assay, competition with immobilised ligand", "conditions": "1 µM", "endpoint": "remaining binding", "result": "100%"}
{"SMILES": "COc1cc2ncnc(Nc3ccc(Oc4ccccc4)cc3C)c2cc1OC", "test": "enzyme activity, inhibitor", "conditions": "1 µM", "endpoint": "inhibition", "result": "0%"}
